Activity data for one compound are collected here from ChEMBL document CHEMBL1144212, “Design and synthesis of 3-pyrazolyl-thiophene, thieno[2,3-d]pyrimidines as new bioactive and pharmacological activities” (Bioorg Med Chem Lett, 2008).

What all share (assay type): functional
Test [1] has as its system Rattus norvegicus. As to the kind of experiment: Antiinflammatory activity against carrageenan-induced albino rat hind paw edema model assessed as edema rate at 10 mg/kg, po administered 1 hr before carrageenan challenge measured after 2 hrs. The essentials: (§1)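 Indomethacin reference group: 10 mg/kg orally as an aqueous suspension, 1 h before carrageenin. Albino rats of both sexes were fasted 18 h, five per group. Edema was induced by subplantar 0.1 mL 1% w/v carrageenin in the left hind paw. Paw volume was read by mercury plethysmometer before injection and hourly for 4 h. Edema rate = (Vt − Vo)/Vo.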
A general note: In the carrageenan paw model, swelling and tenderness develop within hours.

Test [2] concerns Rattus norvegicus. As to the kind of experiment: Antiinflammatory activity against carrageenan-induced albino rat hind paw edema model assessed as edema rate at 10 mg/kg, po administered 1 hr before carrageenan challenge measured after 4 hrs. The essentials: as §1
Test [3] concerns Rattus norvegicus. The experiment in a line: Antiinflammatory activity against carrageenan-induced albino rat hind paw edema model assessed as edema rate at 10 mg/kg, po administered 1 hr before carrageenan challenge measured after 1 hr. A digest of the protocol: as §1
Test [4] deals with Rattus norvegicus. The experiment in a line: Antiinflammatory activity against carrageenan-induced albino rat hind paw edema model assessed as edema rate at 10 mg/kg, po administered 1 hr before carrageenan challenge measured after 3 hrs. The essentials: as §1

With `COc1ccc2c(c1)c(CC(=O)O)c(C)n2C(=O)c1ccc(Cl)cc1` [INDOMETHACIN], the Activity in the test on Rattus norvegicus [1] is -39.79%; in the test with Rattus norvegicus [2], -41.12%; with Rattus norvegicus [3], -35.48%; with Rattus norvegicus [4], -33.33%.
